The test system of one data set is HCT-116. The data set is described as follows: Cytotoxicity against human HCT116 cells after 72 hrs by MTT assay. As to conditions: HCT-116, 72 h. In kind it is functional, cell-based. A digest of the protocol:
(§1)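 Cells seeded at 3.5 × 10⁴ cells/mL and pre-incubated 24 h at 37 °C, 5% CO₂; compounds diluted in DMSO and added for a further 72 h, with DMSO (final 0.5%) as control. Surviving cells measured by MTT, OD read at 492/620 nm; IC50 as mean of triplicate experiments.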
A general note: Tetrazolium dyes change colour on reduction, which living cells bring about.

Another data set deals with PC-3. The experiment in a line: Cytotoxicity against human PC3 cells after 72 hrs by MTT assay. In kind it is functional, cell-based. The settings on record: PC-3, 72 h. A digest of the protocol: as §1
The nature of data set [1]: Cytotoxicity against human U87MG cells after 72 hrs by MTT assay. As to conditions: U-87 MG. In kind it is functional, cell-based, U-87MG ATCC. The method, boiled down:
as §1

The subject of the next data set is HepG2. The data set is described as follows: Cytotoxicity against human HepG2 after 72 hrs by MTT assay. In kind it is functional, cell-based. The settings on record: HepG2, 72 h. A digest of the protocol: as §1
A further data set relates to SK-OV-3. The data set is described as follows: Cytotoxicity against human SKOV3 cells after 72 hrs by MTT assay. The data set is classed as functional, cell-based. As to conditions: SK-OV-3, 72 h. A digest of the protocol:
as §1

The nature of data set [2]: Cytotoxicity against human L02 cells after 72 hrs by MTT assay. The data set is classed as cell-based. As to conditions: L02, 72 h. A digest of the protocol: as §1
A short description of data set [3]: Cytotoxicity against human HK2 cells after 72 hrs by MTT assay. As to conditions: HK-2, 72 h. The data set is classed as cell-based. The method, boiled down:
as §1

For data set [4], the system named is CCRF S-180. The experiment in a line: Antitumor activity against mouse S180 cells xenografted in ICR mouse assessed as tumor growth suppression at 7.5 mg/kg, ip qd for 7 days measured on day 8. In kind it is functional. The settings on record: route intraperitoneal. A digest of the protocol: (§2)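 S-180 sarcoma cells implanted in ICR mice (2.5 × 10⁶ or 3 × 10⁶ cells/animal, depending on batch); ten animals per group, allocated by body weight. Dosed intraperitoneally once daily for seven consecutive days in 0.9% physiological saline; saline-only model group and amonafide 30 mg/kg positive control. Body weights recorded every two days; tumours excised and weighed 24 h after last injection; suppression relative to control group.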

Another data set deals with Mus musculus. The experiment in a line: Toxicity in mouse S180 cells xenografted ICR mouse assessed as mortality at 15 to 30 mg/kg, ip qd for 7 days. As to conditions: in vivo, 168 h. Also noted: dose 15-30 mg/kg, route intraperitoneal. The data set is classed as organism-based, CCRF S-180. The method, boiled down:
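S-180 sarcoma cells implanted into ICR mice (3 × 10⁶ cells/animal for this batch), ten animals per group allocated by weight. Drug dissolved in 0.9% saline (stock 0.75–3 mg/mL) and given intraperitoneally once daily for seven consecutive days at 7.5, 15 or 30 mg/kg; saline-only model group. Body weight recorded every two days; tumors excised and weighed 24 h after last injection.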

Data set [5] deals with CCRF S-180. The data set is described as follows: Antitumor activity against mouse S180 cells xenografted in ip dosed ICR mouse assessed as tumor growth suppression administered qd for 7 days measured on day 8. In kind it is functional, organism-based. The method, boiled down: as §2
The subject of data set [6] is CCRF S-180. The experiment in a line: Antitumor activity against mouse S180 cells xenografted in ICR mouse assessed as tumor growth suppression at 30 mg/kg, ip qd for 7 days measured on day 8 relative to control. The data set is classed as functional. The settings on record: route intraperitoneal. The method, boiled down: as §2
The test system of data set [7] is CCRF S-180. The data set is described as follows: Antitumor activity against mouse S180 cells xenografted in ICR mouse assessed as tumor growth suppression at 45 mg/kg, ip qd for 7 days measured on day 8 relative to control. The data set is classed as functional. The settings on record: route intraperitoneal. A digest of the protocol: as §2
In data set [8] the test system is CCRF S-180. The experiment in a line: Antitumor activity against mouse S180 cells xenografted in ICR mouse assessed as tumor growth suppression at 60 mg/kg, ip qd for 7 days measured on day 8 relative to control. The settings on record: route intraperitoneal. The data set is classed as functional. A digest of the protocol:
as §2

As to `CN(C)CCN1C(=O)c2cccc3c2c(cc2nnn(CCN(C)C)c23)C1=O`, the IC50 – broadly, the midpoint of a concentration-inhibition curve – in the data set on HCT-116 came out at 190 nM; in the data set with PC-3, 730 nM; in [1] it was 130 nM; in the data set with HepG2, 170 nM; with SK-OV-3, 350 nM.

For the compound `CN(C)CCN1C(=O)c2cccc3c2c(cc2nnn(CCO)c23)C1=O`, the IC50 turned out to be 1420 nM in the data set with HCT-116; 4290 nM with PC-3; 1220 nM in data set [1]; 1070 nM with HepG2; 2530 nM with SK-OV-3.

For `COc1ccc(Nc2cc3c4c(cccc4c2)C(=O)N(CCN(C)C)C3=O)cc1`, the IC50 with HCT-116 turned out to be 1240 nM; in the data set with PC-3, 1620 nM; in data set [1], 2520 nM; in the data set on HepG2, 900 nM; in the data set with SK-OV-3, 2340 nM.

For the compound `CN(C)CCCn1nnc2cc3c4c(cccc4c21)C(=O)N(CCN(C)C)C3=O`, the IC50 with HCT-116 was found to be 150 nM; in the data set on PC-3 it was 710 nM; in data set [1] it was 140 nM; in the data set on HepG2, 180 nM; in the data set with SK-OV-3, 400 nM.

For the compound `CN(C)CCN1C(=O)c2cccc3cc(Nc4ccc([N+](=O)[O-])cc4)cc(c23)C1=O`, the IC50 in the data set with HCT-116 is 620 nM; with PC-3 it was 410 nM; in data set [1] it was 620 nM; in the data set on HepG2, 410 nM; in the data set with SK-OV-3, 1320 nM.

As for `CCCCn1nnc2cc3c4c(cccc4c21)C(=O)N(CCN(C)C)C3=O`, the concentration for half-maximal inhibition (IC50) was 1820 nM with HCT-116; 4770 nM with PC-3; 1460 nM in [1]; 1010 nM in the data set on HepG2; 2550 nM in the data set with SK-OV-3.

`CCCCn1nnc2cc3c4c(cccc4c21)C(=O)N(CCCN(C)C)C3=O`: the IC50 turned out to be 6340 nM in the data set with HCT-116; 15500 nM with PC-3; 6320 nM in data set [1]; 5770 nM in the data set on HepG2; 8930 nM in the data set with SK-OV-3.

As to `CN(C)CCN1C(=O)c2cccc3c2c(cc2nnn(C)c23)C1=O`, the IC50 in the data set on HCT-116 came to 650 nM; with PC-3, 1580 nM; in data set [1], 450 nM; in the data set on HepG2, 680 nM; in the data set on SK-OV-3 it was 1170 nM; in data set [2], 1770 nM. The same compound had an IC50 in data set [3] of 990 nM. Further, the Activity is listed as 26.25% with CCRF S-180 [4] and “Toxic” with Mus musculus.

For the compound `CN(C)CCCN1C(=O)c2cccc3c2c(cc2nnn(CCN(C)C)c23)C1=O`, the IC50 with HCT-116 was found to be 390 nM; in the data set with PC-3, 3280 nM; in [1], 370 nM; with HepG2, 780 nM; in the data set with SK-OV-3, 640 nM.

For `CN(C)CCCN1C(=O)c2cccc3c2c(cc2nnn(CCO)c23)C1=O`, the half-inhibitory concentration (IC50) in the data set with HCT-116 worked out at 7730 nM; in the data set with PC-3, 25000 nM; in [1], 4310 nM; in the data set on HepG2, 5210 nM; in the data set with SK-OV-3, 9640 nM.

For the compound `Cn1nnc2cc3c4c(cccc4c21)C(=O)N(CC[N+](C)(C)[O-])C3=O`, the IC50 was greater than 10000 nM in the data set on HCT-116; greater than 10000 nM in the data set on PC-3; greater than 10000 nM in [1]; greater than 10000 nM in the data set with HepG2; greater than 10000 nM in the data set on SK-OV-3; 142000 nM in data set [2]. Further, in data set [3], the IC50 amounted to 108000 nM. Further, the Activity result in the data set on CCRF S-180 [5] was “Dose-dependent effect”; in the data set on CCRF S-180 [6], 4.83%; in the data set with CCRF S-180 [7] it was 46.18%; in the data set on CCRF S-180 [8], 62.74%.

In the case of `CN(C)CCCN1C(=O)c2cccc3c2c(cc2nnn(C)c23)C1=O`, the IC50 in the data set on HCT-116 was 1350 nM; in the data set with PC-3, 3210 nM; in data set [1] it was 1140 nM; in the data set with HepG2 it was 970 nM; in the data set on SK-OV-3, 2000 nM.

Regarding `CN(C)CCN1C(=O)c2cccc3cc(N)cc(c23)C1=O` [AMONAFIDE], the IC50 in the data set on HCT-116 is 4550 nM; with PC-3, 8050 nM; in data set [1], 2800 nM; in the data set on HepG2, 1410 nM; in the data set on SK-OV-3, 8830 nM.

On to `CN(C)CCCN1C(=O)c2cccc3c2c(cc2nnn(CCCN(C)C)c23)C1=O`, for which the IC50 was 350 nM in the data set with HCT-116; 1200 nM in the data set on PC-3; 300 nM in [1]; 290 nM in the data set on HepG2; 460 nM in the data set on SK-OV-3.

The values are drawn from ChEMBL document CHEMBL1926543, “Unprecedented synthesis, in vitro and in vivo anti-cancer evaluation of novel triazolonaphthalimide derivatives” (Eur J Med Chem, 2012).
